Measured values taken from ChEMBL document CHEMBL2380292, “Discovery of SAR184841, a potent and long-lasting inhibitor of 11β-hydroxysteroid dehydrogenase type 1, active in a physiopathological animal model of T2D” (Bioorg Med Chem Lett, 2013).

What was measured:
Mus musculus [1] = assay: Antidiabetic activity in diet induced obese C57Bl/6J mouse assessed as plasma cholesterol level at 1 mg/kg, po qd administered for 4 weeks (reference value: 154.3 +/- 8.6 mg/dL); assay type: functional
[2] = Cmax in rat plasma at 10 mg/kg, po; assay type: ADME, organism-based; design: dose 10 mg/kg, route oral
Mus musculus [3] = assay: Antidiabetic activity in diet induced obese C57Bl/6J mouse assessed as plasma glucose level at 3 mg/kg, po qd administered for 4 weeks (reference value: 297 +/- 15 mg/dL); assay type: functional
Xenopus laevis = species: Xenopus laevis; assay: Toxicity in Xenopus laevis by teratogenicity assay; assay type: organism-based; conditions: in vivo
Liver microsomes [4] = assay: Metabolic stability in rat liver microsomes; assay type: ADME, Microsome
in vivo = conditions: rat, adipose tissue, po, 10 mg/kg
Mus musculus [5] = assay: Antidiabetic activity in diet induced obese C57Bl/6J mouse assessed as plasma leptin level at 3 mg/kg, po qd administered for 4 weeks (reference value: 22.5 +/- 2.4 ng/mL); assay type: functional
Mus musculus [6] = assay: Antidiabetic activity in diet induced obese C57Bl/6J mouse assessed as plasma glucose level at 1 mg/kg, po qd administered for 4 weeks (reference value: 297 +/- 15 mg/dL); assay type: functional
Hepatocyte = assay: Intrinsic clearance in human hepatocytes assessed per 10^-6 cells; assay type: ADME, cell-based
Mus musculus [7] = assay: Ex vivo inhibition of 11beta-HSD1 in C57Bl/6J mouse subcutaneous fat at 30 mg/kg, po after 16 hrs; assay type: functional
Method in brief: (§1)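 Mice given a single oral dose as a suspension in Tween 80/0.6% methylcellulose (0.5/99.5, v/v) at 10 mL/kg. At 2 h or 16 h post-dose, animals were killed by cervical dislocation and 50 mg liver and 200 mg subcutaneous fat were taken for 11β-HSD1 activity. Reactions were stopped with HCl 1 N/methanol (1/1). 3H-cortisone and 3H-cortisol were quantified by HPLC with flow scintillation detection.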

Mus musculus [8] = assay: Antidiabetic activity in diet induced obese C57Bl/6J mouse assessed as plasma leptin level at 1 mg/kg, po qd administered for 4 weeks (reference value: 22.5 +/- 2.4 ng/mL); assay type: functional
Mus musculus [9] = assay: Inhibition of 11beta-HSD1 in mouse liver at 3 mg/kg, po after 24 hrs; assay type: functional
Method in brief: (§2)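 Pharmacodynamic study in mice: single oral 3 mg/kg dose, with liver and fat 11β-HSD1 activity followed over 24 h post-dosing.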

Mus musculus [10] = assay: Toxicity in C57Bl/6J mouse assessed as effect on food intake at 1 to 10 mg/kg, po; assay type: organism-based; design: dose 1-10 mg/kg, route oral; conditions: in vivo
Method in brief: (§3)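 C57Bl/6J mice, 20 weeks old, kept on a high-fat/high-fructose diet (diet-induced obese), were dosed orally once daily for 4 weeks at 1, 3 or 10 mg/kg/day in methylcellulose-Tween 80 vehicle. Lean and obese vehicle-treated controls were included, with n = 9–10 per group. Food intake and body weight were followed. Plasma drug levels were taken at study end, about 22 h after the last dose.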

Mus musculus [11] = assay: Antidiabetic activity in po dosed C57Bl/6J mouse assessed as reduction in plasma glucose level administered for 4 weeks; assay type: functional, organism-based
Mus musculus [12] = assay: Inhibition of 11beta-HSD1 in mouse adipose tissue at 3 mg/kg, po after 7 hrs; assay type: functional; method in brief: as §2
Mus musculus [13] = assay: Antidiabetic activity in diet induced obese C57Bl/6J mouse assessed as plasma triglyceride level at 3 mg/kg, po qd administered for 4 weeks (reference value: 36.2 +/- 2.1 […]); assay type: functional
Mus musculus [14] = assay: Ex vivo inhibition of 11beta-HSD1 in C57Bl/6J mouse liver at 30 mg/kg, po after 16 hrs; assay type: functional; method in brief: as §1
Mus musculus [15] = assay: Antidiabetic activity in diet induced obese C57Bl/6J mouse assessed as plasma glucose level at 10 mg/kg, po qd administered for 4 weeks (reference value: 297 +/- 15 mg/dL); assay type: functional
[16] = biological target: 11-beta-hydroxysteroid dehydrogenase 1 (Homo sapiens, UniProt P28845); assay: Inhibition of human recombinant 11beta-HSD1 by scintillation proximity assay
11-beta-hydroxysteroid dehydrogenase 1 (Homo sapiens, UniProt P28845), sequence (P28845 whole entry): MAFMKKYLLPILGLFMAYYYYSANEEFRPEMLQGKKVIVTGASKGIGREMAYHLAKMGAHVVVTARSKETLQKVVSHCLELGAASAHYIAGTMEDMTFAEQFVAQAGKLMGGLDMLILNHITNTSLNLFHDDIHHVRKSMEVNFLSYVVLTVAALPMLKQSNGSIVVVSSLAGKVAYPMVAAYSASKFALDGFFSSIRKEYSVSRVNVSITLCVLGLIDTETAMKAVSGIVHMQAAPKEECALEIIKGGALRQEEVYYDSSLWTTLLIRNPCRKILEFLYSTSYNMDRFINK

[17] = Permeability across human Caco2 cells; assay type: ADME, cell-based; conditions: Caco-2, read-out: permeability
Method in brief: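 Permeability was measured with the compound alone and in the presence of the P-gp inhibitor elacridar, and expressed in 10^-7 cm/s.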

Mus musculus [18] = assay: Antidiabetic activity in diet induced obese C57Bl/6J mouse assessed as plasma insulin level at 10 mg/kg, po qd administered for 4 weeks (reference value: 3.6 +/- 0.2 ng/mL); assay type: functional
Liver = assay: Metabolic stability in mouse liver microsomes; assay type: ADME, Microsome
Salmonella typhimurium = assay: Genotoxicity in Salmonella typhimurium by Ames test; assay type: toxicity, organism-based; conditions: salmonella enterica subsp. enterica serovar typhimurium
Liver microsomes [19] = assay: Metabolic stability in human liver microsomes; assay type: ADME, Microsome
Mus musculus [20] = assay: Antidiabetic activity in diet induced obese C57Bl/6J mouse assessed as plasma cholesterol level at 3 mg/kg, po qd administered for 4 weeks (reference value: 154.3 +/- 8.6 mg/dL); assay type: functional
[21] = biological target: T1, 11-beta-hydroxysteroid dehydrogenase type 2 (Homo sapiens, UniProt P80365); assay: Inhibition of human 11beta-HSD2
T1 sequence (P80365 whole entry): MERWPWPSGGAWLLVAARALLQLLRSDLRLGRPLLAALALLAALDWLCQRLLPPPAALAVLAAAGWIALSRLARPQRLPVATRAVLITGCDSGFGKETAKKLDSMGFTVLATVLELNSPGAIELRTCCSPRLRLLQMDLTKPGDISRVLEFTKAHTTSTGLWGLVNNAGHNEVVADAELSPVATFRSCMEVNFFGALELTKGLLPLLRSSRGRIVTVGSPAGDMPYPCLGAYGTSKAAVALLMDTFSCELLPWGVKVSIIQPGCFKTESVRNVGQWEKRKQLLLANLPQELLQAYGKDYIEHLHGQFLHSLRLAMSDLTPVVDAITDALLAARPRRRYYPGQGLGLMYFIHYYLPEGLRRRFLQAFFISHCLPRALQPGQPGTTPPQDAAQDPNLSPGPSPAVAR

Mus musculus [22] = assay: Antidiabetic activity in diet induced obese C57Bl/6J mouse assessed as liver triglyceride level at 3 mg/kg, po qd administered for 4 weeks (reference value: 210.5 +/- 15.4 mg/g); assay type: functional
[23] = Volume of distribution at steady state in rat at 3 mg/kg, iv and 10 mg/kg, po; assay type: ADME, organism-based; conditions: in vivo, read-out: Vdss
[24] = Induction of cytochrome P450 (unknown origin); assay type: ADME; conditions: human
[25] = Plasma concentration in C57Bl/6J mouse at 10 mg/kg, po 22 hrs post last dose; assay type: ADME, organism-based; design: dose 10 mg/kg, route oral; method in brief: as §3
Mus musculus [26] = assay: Antidiabetic activity in diet induced obese C57Bl/6J mouse assessed as increase of glucose tolerance at 10 mg/kg, po after 3 weeks by oral glucose tolerance test; assay type: functional
Mus musculus [27] = assay: Inhibition of 11beta-HSD1 in mouse adipose tissue at 3 mg/kg, po after 24 hrs; assay type: functional; method in brief: as §2
[28] = Plasma clearance in rat at 3 mg/kg, iv and 10 mg/kg, po; assay type: ADME, organism-based
[29] = biological target: 11-beta-hydroxysteroid dehydrogenase 1 (Rattus norvegicus, UniProt P16232); assay: Inhibition of rat 11beta-HSD1
11-beta-hydroxysteroid dehydrogenase 1 (Rattus norvegicus, UniProt P16232), sequence (P16232 whole entry): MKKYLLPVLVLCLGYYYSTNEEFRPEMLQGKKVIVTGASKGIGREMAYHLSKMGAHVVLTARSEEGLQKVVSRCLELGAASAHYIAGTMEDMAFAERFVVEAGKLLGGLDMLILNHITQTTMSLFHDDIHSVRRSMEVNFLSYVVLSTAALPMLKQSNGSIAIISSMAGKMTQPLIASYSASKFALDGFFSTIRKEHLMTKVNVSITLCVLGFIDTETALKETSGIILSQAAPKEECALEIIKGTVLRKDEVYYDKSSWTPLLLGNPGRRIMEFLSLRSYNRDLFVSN

Mus musculus [30] = assay: Antidiabetic activity in diet induced obese C57Bl/6J mouse assessed as plasma triglyceride level at 1 mg/kg, po qd administered for 4 weeks (reference value: 36.2 +/- 2.1 […]); assay type: functional

- Cmax [2]: 556 ng/mL
- Stability (Liver microsomes [4]): 15%
- Kp (in vivo): 2.2
- CLH (Hepatocyte): 0.035 mL/h
- IC50 [16]: 4 nM
- Papp [17]: 0.3 ×10⁻⁶ cm/s
- Stability (Liver): 13%
- Stability (Liver microsomes [19]): 2%
- IC50 [21]: 4000 nM
- Vd [23]: 14 L/kg
- Activity [24]: Not Active
- concentration at 22 h [25]: 2.6 nM
- clearance [28]: 86.7 mL/min/kg
- IC50 [29]: 7 nM
Compound: CC(C)(C)N1CCN(c2ccc(N3CCN(C(=O)N[C@H]4C5CC6CC4C[C@](C(N)=O)(C6)C5)c4ccccc43)nc2)CC1
- Activity (Mus musculus [1]): 127.7 mg/dL
- Activity (Mus musculus [3]): 251 mg/dL
- Activity (Xenopus laevis): Non-toxic
- Activity (Mus musculus [5]): 12.5 ng/mL
- Activity (Mus musculus [6]): 263 mg/dL
- inhibition in vivo at 30 mg/kg (Mus musculus [7]): 60%
- Activity (Mus musculus [8]): 14.9 ng/mL
- inhibition in vivo at 3 mg/kg (Mus musculus [9]): 60%
- Activity (Mus musculus [10]): Non-toxic
- Activity (Mus musculus [11]): Dose-dependent effect
- inhibition in vivo at 3 mg/kg (Mus musculus [12]): > 90%
- Activity (Mus musculus [13]): 38.4 mg/mL
- inhibition in vivo at 30 mg/kg (Mus musculus [14]): 72%
- Activity (Mus musculus [15]): 224.6 mg/dL
- Activity (Mus musculus [18]): 1.9 ng/mL
- Activity (Salmonella typhimurium): Non-toxic
- Activity (Mus musculus [20]): 125.1 mg/dL
- Activity (Mus musculus [22]): 142.8 mg/g
- Activity (Mus musculus [26]): -23%
- inhibition in vivo at 3 mg/kg (Mus musculus [27]): 40%
- Activity (Mus musculus [30]): 33.8 mg/mL
